Structures are written as SMILES. Activity calls are given as the source filed them. The calls are words filed in the database; no cut-off is given here.

Our source for the inhibition and Activity values is ChEMBL document CHEMBL4118181, “Investigations on small molecule inhibitors targeting the histone H3K4 tri-methyllysine binding PHD-finger of JmjC histone demethylases” (Bioorg Med Chem, 2018).

Test [1] concerns the target Histone lysine demethylase PHF8 (Homo sapiens) (UniProt Q9UPP1). Kind of test: Displacement of C-terminally biotinylated-H3K4me3 (1 to 21 residues) peptide from KDM7B (PHD-JmjC) (unknown origin) at 100 uM preincubated for 15 mins followed by peptide addition measured after 1 hr by luminescence-based AlphaScreen assay. On the technique in general: In Alpha technology, singlet oxygen from a donor bead excites a nearby acceptor bead.

Test [2] has as its target T1, Lysine-specific demethylase 7A (Homo sapiens) (UniProt Q6ZMT4).
T1 sequence (whole entry): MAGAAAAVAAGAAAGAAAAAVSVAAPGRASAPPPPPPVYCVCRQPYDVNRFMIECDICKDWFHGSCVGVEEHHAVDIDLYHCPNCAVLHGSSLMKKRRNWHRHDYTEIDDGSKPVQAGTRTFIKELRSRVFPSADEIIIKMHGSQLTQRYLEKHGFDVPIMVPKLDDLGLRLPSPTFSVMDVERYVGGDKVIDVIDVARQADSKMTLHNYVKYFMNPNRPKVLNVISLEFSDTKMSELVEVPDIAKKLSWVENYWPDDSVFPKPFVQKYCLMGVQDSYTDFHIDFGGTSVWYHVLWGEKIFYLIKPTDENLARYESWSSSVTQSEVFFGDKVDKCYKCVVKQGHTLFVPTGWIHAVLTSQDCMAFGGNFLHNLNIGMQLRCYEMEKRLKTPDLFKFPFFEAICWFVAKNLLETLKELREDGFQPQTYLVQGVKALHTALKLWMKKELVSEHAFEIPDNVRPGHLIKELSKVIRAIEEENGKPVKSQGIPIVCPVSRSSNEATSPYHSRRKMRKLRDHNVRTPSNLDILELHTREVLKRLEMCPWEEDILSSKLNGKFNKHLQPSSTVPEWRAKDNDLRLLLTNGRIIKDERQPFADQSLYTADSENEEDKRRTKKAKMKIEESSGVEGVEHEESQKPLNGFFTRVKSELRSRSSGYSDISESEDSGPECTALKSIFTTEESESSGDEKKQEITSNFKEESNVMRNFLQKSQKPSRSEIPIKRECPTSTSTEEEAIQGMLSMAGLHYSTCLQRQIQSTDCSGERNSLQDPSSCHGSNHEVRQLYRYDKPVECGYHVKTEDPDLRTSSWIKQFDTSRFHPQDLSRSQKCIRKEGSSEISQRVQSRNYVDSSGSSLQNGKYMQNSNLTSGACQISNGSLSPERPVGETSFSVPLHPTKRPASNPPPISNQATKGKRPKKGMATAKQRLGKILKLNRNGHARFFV
Kind of test: Inhibition of KDM7A (PHD-JmjC) (unknown origin) demethylation activity at 100 uM preincubated for 10 mins followed by H3(1-15)K9me2 peptide substrate addition by MALDI-TOF-MS analysis.

In test [3] the target is Lysine-specific demethylase 5A (Homo sapiens) (UniProt P29375). As to the kind of experiment: Substrate activity at KDM5A (L88 to G353 residues) ARID/PHD1/2/3 deletion mutant (unknown origin) demethylation activity assessed as formaldehyde production measured every 30 seconds over 25 mins in absence of H3K4me3.
Test [4] has the same target. Kind of test: Mixed type inhibition of KDM5A (L88 to G353 residues) ARID/PHD1/2/3 deletion mutant (unknown origin) demethylation activity using H3(1-21)K4me3 peptide as substrate measured every 30 seconds over 25 mins by formaldehyde dehydrogenase coupled activity assay based Lineweaver-Burk plot analysis. The procedure, abridged:
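FDH enzyme-coupled fluorescence assay of KDM5A_c2 demethylation, with formaldehyde production as the read-out. Kinetic analysis is made against the H3K4me3 substrate, and α and Ki are derived to assign the inhibition mode.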

The target in test [5] is T1, Lysine-specific demethylase 7A (Homo sapiens). Kind of test: Displacement of C-terminally biotinylated-H3K4me3 (1 to 21 residues) peptide from KDM7A (PHD-JmjC) (unknown origin) at 100 uM preincubated for 15 mins followed by peptide addition measured after 1 hr by luminescence-based AlphaScreen assay.

Histone lysine demethylase PHF8 (Homo sapiens), sequence (Q9UPP1 whole entry, the tested form may be a part): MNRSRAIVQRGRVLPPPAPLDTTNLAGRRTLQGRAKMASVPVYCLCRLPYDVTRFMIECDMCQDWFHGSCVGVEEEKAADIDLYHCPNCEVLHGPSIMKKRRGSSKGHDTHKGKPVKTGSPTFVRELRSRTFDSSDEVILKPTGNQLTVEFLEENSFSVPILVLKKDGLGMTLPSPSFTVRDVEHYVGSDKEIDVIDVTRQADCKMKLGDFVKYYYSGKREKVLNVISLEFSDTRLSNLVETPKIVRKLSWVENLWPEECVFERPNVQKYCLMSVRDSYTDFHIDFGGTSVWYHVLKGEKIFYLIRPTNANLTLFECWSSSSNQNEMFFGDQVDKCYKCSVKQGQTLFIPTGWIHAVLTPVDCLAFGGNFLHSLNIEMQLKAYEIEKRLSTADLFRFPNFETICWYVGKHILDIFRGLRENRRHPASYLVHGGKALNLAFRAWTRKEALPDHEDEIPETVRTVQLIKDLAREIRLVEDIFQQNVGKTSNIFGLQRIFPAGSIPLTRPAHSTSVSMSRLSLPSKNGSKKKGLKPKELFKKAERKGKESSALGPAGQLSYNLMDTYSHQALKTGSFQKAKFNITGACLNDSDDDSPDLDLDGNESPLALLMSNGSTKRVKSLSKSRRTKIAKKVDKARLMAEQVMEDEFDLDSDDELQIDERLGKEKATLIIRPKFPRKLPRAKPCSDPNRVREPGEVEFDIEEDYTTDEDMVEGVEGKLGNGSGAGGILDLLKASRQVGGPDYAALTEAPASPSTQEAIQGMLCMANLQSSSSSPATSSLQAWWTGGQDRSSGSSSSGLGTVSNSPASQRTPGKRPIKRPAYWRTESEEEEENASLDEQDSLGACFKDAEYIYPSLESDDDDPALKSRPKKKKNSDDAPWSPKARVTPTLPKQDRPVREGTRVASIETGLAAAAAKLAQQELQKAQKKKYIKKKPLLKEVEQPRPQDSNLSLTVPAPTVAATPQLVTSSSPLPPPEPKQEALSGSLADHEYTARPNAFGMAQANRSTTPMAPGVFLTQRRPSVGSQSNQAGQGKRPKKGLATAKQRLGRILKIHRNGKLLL
Lysine-specific demethylase 5A (Homo sapiens), sequence (P29375 whole entry, the tested form may be a part): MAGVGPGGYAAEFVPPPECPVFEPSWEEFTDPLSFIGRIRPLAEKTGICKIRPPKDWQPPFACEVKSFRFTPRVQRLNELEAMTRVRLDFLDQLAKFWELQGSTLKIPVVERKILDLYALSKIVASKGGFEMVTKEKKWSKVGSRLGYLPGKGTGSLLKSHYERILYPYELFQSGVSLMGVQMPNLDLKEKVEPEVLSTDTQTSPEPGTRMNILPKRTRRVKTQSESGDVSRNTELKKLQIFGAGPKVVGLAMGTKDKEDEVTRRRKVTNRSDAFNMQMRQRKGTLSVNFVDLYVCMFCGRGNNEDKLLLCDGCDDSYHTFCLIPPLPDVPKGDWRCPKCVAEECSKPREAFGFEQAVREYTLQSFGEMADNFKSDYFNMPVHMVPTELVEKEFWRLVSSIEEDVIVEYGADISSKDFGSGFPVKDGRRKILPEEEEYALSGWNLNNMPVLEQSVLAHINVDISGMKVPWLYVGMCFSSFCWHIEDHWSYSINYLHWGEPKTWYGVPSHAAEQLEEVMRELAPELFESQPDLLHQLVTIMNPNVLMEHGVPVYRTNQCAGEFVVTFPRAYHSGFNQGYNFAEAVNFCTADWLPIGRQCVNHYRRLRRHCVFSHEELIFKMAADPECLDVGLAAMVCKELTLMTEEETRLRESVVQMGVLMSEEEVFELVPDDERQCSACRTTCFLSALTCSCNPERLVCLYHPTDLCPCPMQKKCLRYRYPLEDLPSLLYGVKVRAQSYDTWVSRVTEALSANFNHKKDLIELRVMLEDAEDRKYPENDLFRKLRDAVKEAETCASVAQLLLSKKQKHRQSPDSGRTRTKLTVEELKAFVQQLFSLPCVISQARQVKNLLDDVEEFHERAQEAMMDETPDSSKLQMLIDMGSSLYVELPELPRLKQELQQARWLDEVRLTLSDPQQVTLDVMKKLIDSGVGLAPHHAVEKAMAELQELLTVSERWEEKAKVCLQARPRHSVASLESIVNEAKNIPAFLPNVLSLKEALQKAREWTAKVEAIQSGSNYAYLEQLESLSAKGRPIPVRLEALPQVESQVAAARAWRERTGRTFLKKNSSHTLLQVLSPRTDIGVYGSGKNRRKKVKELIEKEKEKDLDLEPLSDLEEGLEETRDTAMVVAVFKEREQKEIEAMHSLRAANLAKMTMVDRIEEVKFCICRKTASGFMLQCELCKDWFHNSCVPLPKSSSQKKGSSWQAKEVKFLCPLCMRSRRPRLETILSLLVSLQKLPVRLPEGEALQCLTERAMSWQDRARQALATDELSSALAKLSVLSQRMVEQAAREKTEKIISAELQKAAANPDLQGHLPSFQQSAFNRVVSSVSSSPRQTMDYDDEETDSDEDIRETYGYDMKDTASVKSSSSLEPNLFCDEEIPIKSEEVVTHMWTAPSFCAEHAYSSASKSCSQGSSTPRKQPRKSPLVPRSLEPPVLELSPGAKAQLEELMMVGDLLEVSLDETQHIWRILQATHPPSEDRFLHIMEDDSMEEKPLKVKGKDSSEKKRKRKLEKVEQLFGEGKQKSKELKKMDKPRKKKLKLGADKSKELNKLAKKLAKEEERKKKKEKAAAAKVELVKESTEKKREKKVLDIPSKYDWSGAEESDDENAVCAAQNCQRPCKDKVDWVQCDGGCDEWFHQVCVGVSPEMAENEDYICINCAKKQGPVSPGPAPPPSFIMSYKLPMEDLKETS

In general, inhibition refers to the change of the read-out against control, counted positive when it falls. `CCCCc1oc2ccccc2c1C(=O)c1cc(I)c(OCCC[N+](C)(C)C)c(I)c1`: the inhibition result in test [1] was “inactive”. Also, the inhibition in test [2] worked out at 100%.
In test [2], `CCCCc1oc2ccccc2c1C(=O)c1ccc(OCCC[N+](C)(C)C)cc1` had an inhibition of 100%. In test [3], the outcome was inactive. Besides, in test [4], the inhibition result was “Active”.
With `CCCCc1oc2ccccc2c1C(=O)c1cc(I)c(OCC[N+](C)(C)C)c(I)c1`, the inhibition entry in test [1] and in test [5] was “inactive” in each case. This molecule also gave an inhibition in test [2] of 17%.
Turning to `CCCCc1oc2ccccc2c1C(=O)c1ccc(OCCCN(C)C)cc1`, in test [1], the inhibition result was “inactive”. This molecule registered an inhibition in test [2] of 100%.
Consider `Cc1oc2ccccc2c1C(=O)c1ccc(OCCC[N+](C)(C)C)cc1`, for which, in test [2], the inhibition came out at 100%.
